Measured values taken from ChEMBL document CHEMBL1240482, “Synthesis and antiproliferative evaluation of certain indeno[1,2-c]quinoline derivatives. Part 2” (J Med Chem, 2010).
The source made the active and inactive calls. No cut-off for these calls is given here.

Assays:
Detroit 551 [1] = experiment: Selectivity index, ratio of IC50 for human Detroit 551 cells to IC50 for human SKHep cells; type: functional
Nucleic Acid = experiment: Binding affinity to pBR322; type: nucleic-acid assay; settings: Escherichia coli
[2] = Cytotoxicity against human BT-483 cells after 48 hrs by MTT assay; type: functional; settings: BT-483, 48 h
Method in brief: (§1)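 Cells grown in DMEM with 10% FBS at 37 °C and 5% CO2, seeded at 5 × 10^3 per well and allowed 24 h before drug. Serial dilutions from DMSO stocks applied for 48 h. MTT (2 mg/mL in PBS) added for 2 h, formazan dissolved in DMSO, absorbance read at 570 nm. GI50 interpolated by linear regression from at least three points in the 20-80% range; three independent experiments.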

PC-3 = experiment: Cytotoxicity against human PC3 cells after 48 hrs by MTT assay; type: functional; settings: PC-3, 48 h; method in brief: as §1
SAS [3] = experiment: Selectivity index, ratio of IC50 for human Detroit 551 cells to IC50 for human SAS cells; type: functional
A549 = experiment: Cytotoxicity against human A549 cells after 48 hrs by MTT assay; type: functional; settings: A549, 48 h; method in brief: as §1
HeLa [4] = experiment: Cytotoxicity against human HeLa cells after 48 hrs by MTT assay; type: functional; method in brief: as §1
Homo sapiens = organism: Homo sapiens; experiment: Inhibition of human topoisomerase 2 assessed as decrease in pBR322 mobility on agarose gel at 10 uM by electrophoresis
Method in brief: (§2)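 Enzyme preincubated with compound before DNA addition; reaction run 30 min at 37 °C and stopped with SDS. Products resolved on 1% agarose, stained with ethidium bromide, quantified by densitometry.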

Detroit 551 [5] = experiment: Selectivity index, ratio of IC50 for human Detroit 551 cells to IC50 for human PC3 cells; type: functional
SAS [6] = experiment: Cytotoxicity against human SAS cells after 48 hrs by MTT assay; type: functional; method in brief: as §1
[7] = Inhibition of human topoisomerase 2 assessed as decrease in pBR322 mobility on agarose gel by electrophoresis; method in brief: as §2
[8] = Cytotoxicity against human Detroit 551 cells after 48 hrs by MTT assay; type: cell-based; method in brief: as §1
DNA topoisomerase 1 = molecular target: T1, DNA topoisomerase 1 (Homo sapiens, UniProt P11387); experiment: Inhibition of human topoisomerase 1 assessed as decrease in pBR322 mobility on agarose gel by electrophoresis; method in brief: as §2
T1 sequence (P11387 whole entry): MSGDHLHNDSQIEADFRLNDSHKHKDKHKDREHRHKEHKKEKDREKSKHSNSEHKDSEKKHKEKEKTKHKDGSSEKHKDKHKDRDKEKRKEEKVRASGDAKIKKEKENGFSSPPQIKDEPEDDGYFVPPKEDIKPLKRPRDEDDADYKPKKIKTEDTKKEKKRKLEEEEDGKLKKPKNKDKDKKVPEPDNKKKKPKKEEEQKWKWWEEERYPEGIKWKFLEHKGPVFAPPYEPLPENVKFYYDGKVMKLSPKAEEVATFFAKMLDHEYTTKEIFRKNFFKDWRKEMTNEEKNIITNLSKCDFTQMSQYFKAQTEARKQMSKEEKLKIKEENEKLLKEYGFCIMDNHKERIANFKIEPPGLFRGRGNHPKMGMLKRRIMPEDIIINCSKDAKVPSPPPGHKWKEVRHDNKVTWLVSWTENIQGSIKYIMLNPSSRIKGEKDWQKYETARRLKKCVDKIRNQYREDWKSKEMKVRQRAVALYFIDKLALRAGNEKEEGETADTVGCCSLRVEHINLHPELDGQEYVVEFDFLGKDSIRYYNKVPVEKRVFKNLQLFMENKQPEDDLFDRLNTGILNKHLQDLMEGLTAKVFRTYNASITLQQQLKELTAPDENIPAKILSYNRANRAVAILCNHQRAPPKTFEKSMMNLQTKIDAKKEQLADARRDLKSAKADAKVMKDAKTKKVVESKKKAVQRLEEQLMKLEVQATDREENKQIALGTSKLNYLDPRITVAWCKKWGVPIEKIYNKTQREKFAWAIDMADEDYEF

[9] = molecular target: T2, DNA topoisomerase 1 (Homo sapiens) (UniProt P11387); experiment: Inhibition of human topoisomerase 1 assessed as decrease in pBR322 mobility on agarose gel at 10 uM by electrophoresis; method in brief: as §2
T2 sequence (whole entry): T1 sequence (P11387 whole entry)

[10] = Cytotoxicity against human SKHep cells after 48 hrs by MTT assay; type: functional; method in brief: as §1
HeLa [11] = experiment: Selectivity index, ratio of IC50 for human Detroit 551 cells to IC50 for human HeLa cells; type: functional
Detroit 551 [12] = experiment: Selectivity index, ratio of IC50 for human Detroit 551 cells to IC50 for human BT-483 cells; type: functional
Detroit 551 [13] = experiment: Selectivity index, ratio of IC50 for human Detroit 551 cells to IC50 for human A549 cells; type: functional

| Compound | RatioGI50 (Detroit 551 [1]) | Activity (Nucleic Acid) | GI50 [2] [µM] | GI50 (PC-3) [µM] | RatioGI50 (SAS [3]) | GI50 (A549) [µM] | GI50 (HeLa [4]; read-out: GI50) [µM] | GI50 (HeLa [4]; read-out: pGI50 (converted)) [µM] | inhibition (Homo sapiens) [%] | RatioGI50 (Detroit 551 [5]) | GI50 (SAS [6]) [µM] | IC50 [7] [µM] | GI50 at 48 h [8] [µM] | IC50 (DNA topoisomerase 1) [µM] | inhibition [9] [%] | GI50 [10] [µM] | RatioGI50 (HeLa [11]) | RatioGI50 (Detroit 551 [12]) | RatioGI50 (Detroit 551 [13]) |
| --- | --- | --- | --- | --- | --- | --- | --- | --- | --- | --- | --- | --- | --- | --- | --- | --- | --- | --- | --- |
| COc1ccc2c(c1)/C(=N\OCCN(C)C)c1c-2c(O)nc2ccccc12 | 3.75 | Active | 4.04 | 5.34 | 8.73 | 1 | 0.23 | 0.229 | 46 | 1.8 | 1.1 | 10.2 | 9.6 | 7.4 | 73 | 2.56 | 41.74 | 2.38 | 9.6 |
| CC[C@@]1(O)C(=O)OCc2c1cc1n(c2=O)Cc2cc3ccccc3nc2-1 [CAMPTOTHECIN] | – | – | 1.03 | – | – | – | 0.08 | – | 0 | – | – | > 100 | 0.99 | – | – | – | – | – | – |
| COc1cccc2c1C(=O)c1c(O)c3c(c(O)c1C2=O)C[C@@](O)(C(=O)CO)C[C@@H]3O[C@H]1C[C@H](N)[C@H](O)[C@H](C)O1 [DOXORUBICIN] | – | – | – | – | – | – | – | – | 85 | – | – | 1.9 | – | – | 35 | – | – | – | – |
| COc1ccc2c(c1)/C(=N\OCCCN(C)C)c1c-2c(N2CCNCC2)nc2ccccc12 | 0.94 | Active | 1.37 | – | 0.56 | – | – | 0.372 | 88 | 0.52 | – | 4.05 | 2.77 | 6.6 | 70 | – | 7.49 | 2.02 | 7.29 |
| COc1ccc2c(c1)/C(=N\OCCN1CCOCC1)c1c-2cnc2ccccc12 | – | – | 10.2 | 7.81 | – | 28.2 | 16.9 | 17 | 0 | – | 15.7 | > 100 | – | > 100 | 0 | 20.8 | – | – | – |
| COc1ccc2c(c1)/C(=N\O)c1c-2c(N2CCNCC2)nc2ccccc12 | – | – | – | – | – | – | – | 2.34 | – | – | – | – | – | – | – | – | – | – | – |
| COc1ccc2c(c1)C(=O)c1c-2cnc2ccccc12 | – | – | > 30 | > 30 | – | 13.5 | 17.2 | 17.4 | 0 | – | > 30 | > 100 | – | > 100 | 0 | > 30 | – | – | – |
| COc1ccc2c(c1)/C(=N\OCCN(C)C)c1c-2c(N2CCNCC2)nc2ccccc12 | 0.9 | Active | 1.1 | – | 0.43 | – | – | 0.912 | 75 | 0.59 | – | 4.87 | 2.72 | 8.5 | 56 | – | 2.96 | 2.47 | 3.83 |
| COc1ccc2c(c1)/C(=N\OCCN1CCCCC1)c1c-2c(N2CCNCC2)nc2ccccc12 | 1.46 | Active | 4.03 | – | 0.4 | – | – | 0.776 | 68 | 0.41 | – | 8 | 2.3 | 11.5 | 45 | – | 2.95 | 0.57 | 2.64 |
| COc1ccc2c(c1)/C(=N\O)c1c-2cnc2ccccc12 | – | – | > 30 | > 30 | – | > 30 | 11.4 | 11.5 | – | – | > 30 | – | – | – | – | 8.42 | – | – | – |
| COc1ccc2c(c1)/C(=N\OCCN1CCCCC1)c1c-2c(=O)[nH]c2ccccc12 | – | – | – | – | – | – | – | – | – | – | – | – | 7.5 | > 100 | – | – | – | – | – |
| COc1ccc2c(c1)/C(=N\OCCCN(C)C)c1c-2c(=O)[nH]c2ccccc12 | – | – | – | – | – | – | – | – | – | – | – | – | 2.09 | > 100 | – | – | – | – | – |
| COc1ccc2c(c1)/C(=N\OCCN1CCCC1)c1c-2cnc2ccccc12 | 4.17 | Active | 3.11 | 2.32 | 5.29 | 1.54 | 0.45 | 0.447 | 80 | 2.71 | 1.19 | 6.5 | 6.29 | 8.2 | 67 | 1.51 | 13.98 | 2.02 | 4.08 |
| COc1ccc2c(c1)/C(=N\OCCN1CCOCC1)c1c-2c(N2CCNCC2)nc2ccccc12 | 2.65 | – | 3.75 | 6.47 | 0.38 | 2.2 | 0.78 | 0.776 | 100 | 0.4 | 6.93 | 5.97 | 2.6 | 13 | 40 | 0.98 | 3.33 | 0.69 | 1.18 |
| COc1ccc2c(c1)/C(=N\OCCCN(C)C)c1c-2cnc2ccccc12 | 3.22 | – | 0.93 | 5.65 | 0.57 | 1.83 | 1.11 | 1.12 | 75 | 0.61 | 6.1 | 13.2 | 3.45 | 40 | 5 | 1.07 | 3.11 | 3.71 | 1.89 |
| COc1ccc2c(c1)/C(=N\OCCN1CCCC1)c1c-2c(N2CCNCC2)nc2ccccc12 | 2.16 | Active | 1.43 | 3.37 | 0.6 | 0.5 | 0.57 | 0.575 | 74 | 0.44 | 2.43 | 6.44 | 1.47 | 12.8 | 48 | 0.68 | 2.58 | 1.03 | 4.63 |
| COc1ccc2c(c1)/C(=N\OCCN1CCOCC1)c1c-2c(O)nc2ccccc12 | – | – | 6.04 | 13.6 | – | > 30 | 5.02 | 5.01 | 0 | – | 16.5 | > 100 | – | > 100 | 0 | 10.4 | – | – | – |
| COc1ccc2c(c1)/C(=N\OCCCN(C)C)c1c-2c(O)nc2ccccc12 | 2.79 | Active | 1.29 | 4.35 | 0.67 | 0.63 | 0.2 | 0.2 | 77 | 0.48 | 3.1 | 7.14 | – | – | 3 | 0.75 | 10.45 | 1.62 | 3.32 |
| COc1ccc2c(c1)/C(=N\OCCN1CCCCC1)c1c-2c(O)nc2ccccc12 | 1.75 | Active | 1.59 | 5.74 | 1.39 | 6.95 | 0.84 | 0.832 | 0 | 1.31 | 5.39 | > 100 | – | – | 0 | 4.28 | 8.93 | 4.72 | 1.08 |
